# E-sel inducer: E-selectin induction on HUVECs. P16581. HUVEC E-selectin immunofluorescence imaging; normalized: neutral wells 0, TNF-alpha wells 100. activation, % at 7.58 µM. 260,000 compounds, 0.37% hits. AID 686992;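 active = mean E-selectin-positive cell signal at least 10% of the positive control, reached in at least 60% of replicates, without over 20% cell loss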
# Target sequence (P16581 whole entry, looked up): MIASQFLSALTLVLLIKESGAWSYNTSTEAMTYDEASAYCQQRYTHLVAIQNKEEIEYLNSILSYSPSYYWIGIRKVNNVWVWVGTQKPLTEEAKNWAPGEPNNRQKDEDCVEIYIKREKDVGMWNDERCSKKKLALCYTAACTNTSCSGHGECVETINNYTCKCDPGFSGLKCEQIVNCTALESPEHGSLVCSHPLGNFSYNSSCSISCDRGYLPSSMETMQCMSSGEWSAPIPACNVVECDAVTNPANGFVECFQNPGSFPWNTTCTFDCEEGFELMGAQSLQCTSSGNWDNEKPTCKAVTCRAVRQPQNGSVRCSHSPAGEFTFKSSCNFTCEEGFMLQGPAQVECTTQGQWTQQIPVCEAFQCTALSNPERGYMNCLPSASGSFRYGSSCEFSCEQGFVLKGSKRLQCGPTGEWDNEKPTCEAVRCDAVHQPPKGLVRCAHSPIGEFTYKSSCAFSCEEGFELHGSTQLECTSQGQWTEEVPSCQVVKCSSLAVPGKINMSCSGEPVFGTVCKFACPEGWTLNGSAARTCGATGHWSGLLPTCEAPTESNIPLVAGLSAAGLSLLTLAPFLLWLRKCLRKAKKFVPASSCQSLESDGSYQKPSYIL
#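 Read-out: % PE-positive cells | Test system: HUVEC | Doses: One compound dose added by pin transfer | Buffer or medium: EGM-2 over gelatin coat | Signal: Immunofluorescence imaging | Benchmarks: TNF-alpha, DMSO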
# XiGFP reactiv: X-chromosome reactivation activator | XiGFP mouse fibroblasts, % GFP-positive cells imaging, 3 d; cells co-treated with 5-aza-dC sensitizer; scaled so ellipticine positive control = 100% | activation, % at 7.58 µM | 360,000 compounds, 0.055% hits | AID 743238;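 active = mean normalized replicate activation at least 10% and every replicate at or above 10%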;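 note: 0% = median of on-plate neutral control wells and 100% = ellipticine 6 µM median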
#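 Material: XiGFP fibroblasts, SV40-immortalized; Buffer or medium: DMEM containing 5-aza-dC; Compound dosing: single point; Times: 3 days compound exposure.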
# * = called active by the depositor; . = not tested or not shown; ! = not active in a repeat. Many of the other results were omitted from the sample, so hits are more common in it than they were.
SMILES,E-sel inducer,XiGFP reactiv
C[C@H](CO)N1C[C@H](C)[C@@H](CN(C)S(=O)(=O)c2cn(C)cn2)OCCCC[C@H](C)Oc2ccc(N(C)C)cc2C1=O,-0.2,0.1
C[C@@H]1CCCCO[C@H](CN(C)C(=O)NC2CCCCC2)[C@@H](C)CN([C@@H](C)CO)C(=O)c2cc(NC(=O)c3ccncc3)ccc2O1,0.6,-0.1
CCCNC(=O)Nc1ccc2c(c1)OC[C@H](C)N(CC1CCCC1)C[C@@H](C)[C@@H](OC)CN(C)C2=O,-0.2,-0.4
O=C(Nc1cc(F)ccc1F)N[C@@H]1CC[C@H](CCn2cc(C3CCCC3)nn2)O[C@H]1CO,0.0,0.0
COc1ccc(NC(=O)N(C)C[C@@H]2Oc3c(NS(=O)(=O)c4cn(C)cn4)cccc3C(=O)N([C@@H](C)CO)C[C@@H]2C)cc1,-12.2,0.0
NS(=O)(=O)c1ccc(N2N=C(c3ccccc3)CC2c2ccccc2Br)cc1 (centres undefined),0.0,0.0
CC(C)(C)C(=O)c1cn(CC(=O)O)c2ccccc12,.,0.0
CCOC(=O)c1c(-c2ccc(OC)cc2)csc1/N=C/N(C)C,-0.2,-0.1
O=C(c1cc(=O)[nH]c2ccccc12)N1CCN(c2ccc([N+](=O)[O-])cc2)CC1,33.4*,.
Cc1ccc(S(=O)(=O)N(C)c2ccc(C)c([N+](=O)[O-])c2)cc1,1.4,20.9*
CN(C)c1ccc(C=C2SC(=S)N(Cc3ccco3)C2=O)cc1,22.6,0.0
O=C(c1cccc(NC2=NC3CS(=O)(=O)CC3S2)c1)N1CCN(c2ncccn2)CC1 (centres undefined),-0.4,-0.2
C[C@H](CO)N1C[C@H](C)[C@@H](CN(C)Cc2ccc(-c3ccccc3)cc2)Oc2ccc(NC(=O)Nc3ccc4c(c3)OCO4)cc2C1=O,10.5,-0.1
Cc1cccc(N2CCN(c3nc4ccc(Cl)cc4n4cnnc34)CC2)c1C,152.4*,-0.1
CN1C(=O)c2cc(NC(=O)c3cscn3)ccc2OC[C@H]2O[C@@H](CC(=O)N3CCOCC3)CC[C@@H]21,0.8,0.0
COc1ccc(S(=O)(=O)Nc2cccc3c2O[C@@H](CN(C)C(=O)Nc2c(C)noc2C)[C@H](C)CN([C@H](C)CO)C3=O)cc1,1.6,0.0
Cc1noc(C)c1NC(=O)N(C)C[C@H]1OCCCC[C@H](C)Oc2ccc(NS(=O)(=O)c3c(C)noc3C)cc2C(=O)N([C@H](C)CO)C[C@@H]1C,-0.1,0.0
C[C@@H]1CN([C@@H](C)CO)C(=O)c2cc(NC(=O)CCC(F)(F)F)ccc2O[C@@H]1CN(C)S(=O)(=O)c1cn(C)cn1,-12.4,0.0
CCOC(=O)C1(Cc2cccc(OC)c2)CCN(Cc2cccnc2)CC1,5.6,0.0
CCS(=O)(=O)Nc1ccc2c(c1)C(=O)N(C)[C@@H]1CC[C@@H](CC(=O)NCc3ccccc3F)O[C@@H]1CO2,-0.2,0.1
Cc1cc2ccccc2n1CCNC(=O)c1ccc(S(=O)(=O)N2CCCCC2)cc1,93.5*,0.2
C[C@@H]1CN([C@H](C)CO)C(=O)c2cccc(NC(=O)Nc3ccc(F)cc3)c2O[C@@H]1CN(C)S(C)(=O)=O,.,0.3
C[C@@H]1CN([C@@H](C)CO)C(=O)c2cc(NC(=O)Cn3cnnn3)ccc2O[C@H]1CN(C)Cc1ccc2c(c1)OCO2,0.5,0.1
O=C(c1ccccc1)N(Cc1ccccc1)Cc1ccccc1,0.0,-0.1
COc1ccc(S(=O)(=O)Nc2cccc3c2O[C@H](CN(C)C(=O)Nc2c(C)noc2C)[C@@H](C)CN([C@H](C)CO)C3=O)cc1,40.7*!,-0.1
SMILES,E-sel inducer,XiGFP reactiv
C[C@H](CO)N1C[C@H](C)[C@H](CN(C)Cc2ccc(Cl)c(Cl)c2)Oc2c(NS(=O)(=O)c3cn(C)cn3)cccc2C1=O,37.8*,0.0
COC(=O)/C=C1\N/C(=N\c2nc(C)cc(C)n2)N(c2ccc(C)cc2)C1=O,465.9*,-0.1
COc1ccc(S(=O)(=O)N(C)C[C@H]2Oc3ccc(NC(=O)CCCN(C)C)cc3C(=O)N([C@@H](C)CO)C[C@@H]2C)cc1,52.0*,0.1
CO[C@H]1CN(C)C(=O)c2cc(NS(C)(=O)=O)ccc2OC[C@@H](C)N(CC2CCOCC2)C[C@@H]1C,1.3,-0.1
CC(C)NC(=O)N1C[C@@H]2C(c3ccccc3)[C@H](C1)N2CC(F)(F)F (some centres undefined),.,0.0
CCOC(=O)c1c(-c2ccc(OC)cc2)csc1/N=C/C1C(=O)CCCC1=O,278.1*,0.0
O=C1C(SCCO)=C(SCCO)C(=O)c2ccccc21,10.2,88.4*
CN(C)C(=O)c1ccc(-c2ccc([C@@H]3[C@@H](CO)N(C(=O)Cc4ccccn4)[C@H]3C#N)cc2)cc1,-0.4,0.8
C[C@@H]1CN([C@H](C)CO)C(=O)c2cccc(NC(=O)c3ccncc3)c2O[C@H]1CN(C)S(=O)(=O)c1ccccc1,31.5*,-0.9
CC(=O)N1CCN=C1SCc1ccc(Br)cc1,.,0.7
Cc1ccc(CC(=O)Nc2cc(C)ccn2)cc1,.,0.0
CCNC(=O)C[C@@H]1CC[C@H]2[C@@H](COc3ccc(NC(=O)Nc4ccc(F)cc4)cc3C(=O)N2C)O1,84.2*,0.0
COc1ccc(OCC(O)CNC(=O)c2ccc(C)cc2)cc1 (centres undefined),.,0.1
C[C@H](CO)N1C[C@H](C)[C@@H](CN(C)S(=O)(=O)c2ccccc2)Oc2ccc(N(C)C)cc2CC1=O,.,-1.1
COc1ccc(S(=O)(=O)Nc2cccc3c2O[C@@H](CN(C)Cc2ccc(C(F)(F)F)cc2)[C@H](C)CN([C@@H](C)CO)C3=O)cc1,0.1,0.4
CCC(=O)N1CCC2(CC1)CN(S(C)(=O)=O)[C@H](CO)c1[nH]c3cc(OC)ccc3c12,.,0.1
CC(=O)Nc1cccc(NC(=S)Nc2ccc(F)c(Cl)c2)c1,4.1,0.0
C[C@H](CO)N1C[C@H](C)[C@@H](CN(C)Cc2ccc(Oc3ccccc3)cc2)Oc2c(NC(=O)c3ccc(-c4nccs4)cc3)cccc2C1=O,0.5,-0.6
COc1cc(C(=O)NNc2nc3cc4c(cc3s2)OCO4)cc(OC)c1OC,107.8*,0.0
Cc1ccc(NCc2n[nH]c(=S)n2-c2ccccc2)cc1,30.3*,0.1
C[C@@H]1CN([C@@H](C)CO)C(=O)c2cc(NC(=O)Cc3cn(C)c4ccccc34)ccc2O[C@H]1CN(C)Cc1ccc2c(c1)OCO2,38.9*,0.3
CCN1[C@H](C(=O)N(C)C)[C@@H](CO)[C@@H]2Cn3c(ccc(/C=C/c4ccccc4)c3=O)[C@@H]21,0.0,0.6
CO[C@H]1CN(C)C(=O)c2cc(NC(C)=O)ccc2OC[C@H](C)N(C(=O)c2ccccc2F)C[C@@H]1C,-0.1,0.1
CN(C)CC(=O)Nc1ccc2c(c1)[C@H]1C[C@@H](CC(=O)N3CCN(C)CC3)O[C@@H](CO)[C@H]1O2,0.2,-0.1
COc1ccccc1N(C(=O)c1snc(C(N)=O)c1N)C(C(=O)NCc1ccccc1)c1ccc(C)o1 (centres undefined),32.9*,0.5
CC(C)CC#Cc1cnc2c(c1)C(=O)N([C@@H](C)CO)C[C@@H](C)[C@H](CN(C)C(=O)CN1CCOCC1)O2,0.5,-0.6
CC(C)NC(=O)Nc1ccc2c(c1)C(=O)N([C@@H](C)CO)C[C@@H](C)[C@@H](CN(C)Cc1ccc(Oc3ccccc3)cc1)O2,0.0,-1.4

# Bioassay records: PubChem BioAssay, Broad Institute
